Six molecules from ChEMBL document CHEMBL1143127 (Bioorg Med Chem, 2008) can be followed below.

Calls of active or inactive are those of the source. No cut-off for these calls is given here.

The test system of data set [1] is T47D. Briefly: Antiproliferative activity against estrogen receptor positive human T47D cells at 0.1 uM after 8 days relative to control. The class given is functional, cell-based. The gist of the method: (§1)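 Estrogen-starved cells, resuspended in phenol red-free medium (RPMI for T-47D, DME-F12 for MCF-7) with insulin (50 ng/mL) and 5% dextran-coated charcoal-treated FBS, seeded 3000 cells/well. After 48 h medium replaced with compound dilutions (0.01, 0.1, 1 μM), renewed every 2 days for 8 days. Growth read by CellTiter 96 Aqueous assay; control = 100%; triplicate, mean ± SEM.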

In data set [2] the test system is T47D. Briefly: Antiproliferative activity against estrogen receptor positive human T47D cells at 1 uM after 8 days relative to control. The class given is functional. Summed up: as §1
Data set [3] has as its system MCF7. Briefly: Antiproliferative activity against estrogen receptor positive human MCF7 cells at 0.1 uM after 8 days relative to control. The class given is functional. The gist of the method:
as §1

In data set [4] the test system is T47D. Briefly: Antiproliferative activity against estrogen receptor positive human T47D cells at 0.01 uM after 8 days relative to control. The class given is functional, cell-based. Summed up:
as §1

In data set [5] the test system is MCF7. Briefly: Reversal of estrogen-induced proliferation in estrogen-sensitive human MCF7 cells at 0.5 uM after 8 days relative to control. The class given is functional, cell-based. The gist of the method:
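Antiestrogenic test: MCF-7 cells plated in phenol red-free DME-F12 with charcoal-stripped FBS; two days later incubated 8 days with E₂ (0.1 nM) plus compound (0.5 μM), pure antiestrogen EM-139 (0.5 μM) as reference, medium changed every second day. CellTiter 96 Aqueous read-out; triplicate, mean ± SEM.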

Data set [6] concerns the target T1, 17-beta-hydroxysteroid dehydrogenase type 2 (Homo sapiens) (UniProt P37059).
T1 sequence (whole entry): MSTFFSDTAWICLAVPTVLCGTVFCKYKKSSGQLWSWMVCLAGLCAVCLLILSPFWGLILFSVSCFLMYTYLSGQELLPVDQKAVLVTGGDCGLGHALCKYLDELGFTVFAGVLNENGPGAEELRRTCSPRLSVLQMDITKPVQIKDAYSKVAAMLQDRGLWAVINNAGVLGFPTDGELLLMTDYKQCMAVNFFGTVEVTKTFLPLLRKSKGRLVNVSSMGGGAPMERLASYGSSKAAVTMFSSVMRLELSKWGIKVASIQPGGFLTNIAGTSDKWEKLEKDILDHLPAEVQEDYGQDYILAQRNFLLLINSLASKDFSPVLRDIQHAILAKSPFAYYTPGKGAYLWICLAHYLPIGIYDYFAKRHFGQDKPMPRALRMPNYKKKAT
Briefly: Inhibition of 17beta-HSD2 over-expressed in HEK293 cells assessed as inhibition of transformation of [14C]-estrogen into [14C]-estrone at 10 uM. It is filed as cell-based.

The target of data set [7] is T2, 17-beta-hydroxysteroid dehydrogenase type 1 (Homo sapiens, UniProt P14061).
T2 sequence (P14061 whole entry): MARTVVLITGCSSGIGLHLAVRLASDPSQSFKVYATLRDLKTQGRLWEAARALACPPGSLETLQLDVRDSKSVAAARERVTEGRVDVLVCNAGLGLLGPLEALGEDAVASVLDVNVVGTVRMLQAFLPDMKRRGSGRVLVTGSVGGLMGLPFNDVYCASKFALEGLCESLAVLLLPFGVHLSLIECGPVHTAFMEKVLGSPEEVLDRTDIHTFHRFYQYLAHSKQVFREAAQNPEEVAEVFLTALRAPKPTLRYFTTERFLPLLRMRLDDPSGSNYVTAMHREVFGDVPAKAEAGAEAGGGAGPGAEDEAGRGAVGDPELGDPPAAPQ
Briefly: Inhibition of 17beta-HSD1 in human T47D cells assessed as inhibition of transformation of [14C]-estrone into [14C]estrogen. It is filed as cell-based.

In data set [8] the test system is T47D. Briefly: Reduction of estrone-induced human T47D cell growth at 0.5 uM after 8 days relative to control. The class given is functional. Also noted: scale not given: the % may be the effect or the level left. Summed up:
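T-47D cells in estrogen-free phenol red-free RPMI with insulin and 5% charcoal-stripped FBS, grown 8 days with E₁ (0.01, 0.1, 1 or 5 nM) plus inhibitor (0.05–1 μM), medium changed every 2 days. Proliferation by CellTiter 96 Aqueous assay; growth without E₁ and inhibitor = 100%. Triplicate, mean ± SEM; Duncan–Kramer test.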

Substrate in data set [9]: C[C@]12CC[C@@H]3c4ccc(O)cc4CC[C@H]3[C@@H]1CC[C@@H]2O
Substrate in data set [10]: C[C@]12CC[C@@H]3c4ccc(O)cc4CC[C@H]3[C@@H]1CCC2=O

Regarding `COc1cc2c(cc1O)CC[C@@H]1[C@@H]2CC[C@]2(C)[C@@H](O)[C@@H](Cc3cccc(C(N)=O)c3)C[C@@H]12`, the outcome in the data set on T47D [1] and in the data set with T47D [4] was inactive. The Activity in the data set on T47D [2] was found to be 41%; with MCF7 [3], 21%.

Regarding `CCCCN(C)C(=O)CCCCCCCCCC[C@@H]1Cc2cc(O)ccc2[C@H]2CC[C@]3(C)[C@@H](O)[C@H](Cl)C[C@H]3[C@H]12`, the outcome with MCF7 [5] was Active.

In general, IC50 refers to the concentration at which inhibition is half-maximal. For `C[C@]12CC[C@@H]3c4ccc(O)cc4CC[C@H]3[C@@H]1C[C@H](Cc1cccc(C(N)=O)c1)[C@@H]2O`, the result (in the data set with MCF7 [5]; in data set [6]) was inactive. Further, the IC50 in [7] was determined as 44 nM. In the data set on T47D [8], this molecule gave an Activity of 62%.

Consider `C[C@]12CC[C@@H]3c4ccc(O)cc4CC[C@H]3[C@@H]1C[C@H](Cc1cccc(C(N)=O)c1)C2=O`, for which the IC50 in data set [7] amounted to 171 nM.

`C[C@]12CC[C@@H]3c4ccccc4CC[C@H]3[C@@H]1C[C@H](Cc1cccc(C(N)=O)c1)[C@@H]2O`: the outcome in the data set on T47D [1] and in the data set on T47D [4] was inactive. Moreover, the values for the Activity with T47D [2] and in the data set on MCF7 [3] were 47% and 31%, respectively.

B1: 17-beta-hydroxysteroid dehydrogenase type 1 (Homo sapiens), P14061 (protein)
chain: T2 sequence (P14061 whole entry)
The Km is the substrate concentration at which the rate is half of its maximum. B1: the Km in [9] was 4.6 µM; in [10], 0.03 µM.
